Assay outcomes: PubChem BioAssay, Sanford-Burnham Center for Chemical Genomics
Most compounds without a hit are left out; they make up all but 3% or so of the library.
SENP7 block: SENP7 protease inhibitors, primary screen, biochemical, luminescence, uHTS. Sentrin-specific protease 7 (Homo sapiens), Q9BQF6. 330,000 tested, 1.5% active. recombinant SENP7, Z-RLRGG-aminoluciferin luminescence, 40 min. inhibition, % at 5 µM. AID 434973, 2010;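 active means inhibition above about 50% at the single test dose, limit read from the data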;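 further: plate controls were DMSO with enzyme for no effect and no enzyme buffer wells for full effect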
SENP6 inh: SENP6 protease inhibitors, primary screen, biochemical, luminescence, uHTS; Sentrin-specific protease 6 (Homo sapiens), Q9GZR1; Recombinant SENP6 catalytic domain, aminoluciferin luminescence; inhibition, % at 10 µM; 330,000 tested, 1.8% active;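 active means inhibition above about 50% at the single tested dose, limit read from the data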;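 further: plate controls were DMSO wells with enzyme for no effect and DMSO wells lacking enzyme for full effect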
UBC13 polyUb: UBC13 polyubiquitin chain formation inhibitors, primary screen, biochemical, TR-FRET, uHTS. inhibition, % at 20 µM. 330,000 tested, 0.47% active. AID 485273, 2010; in the data active means inhibition above about 45%, passing the limit was not always enough; inconclusive means no clear call, values can overlap the other calls
Apaf-1 inh: inhibitors of human Apaf-1 apoptosome, primary screen, biochemical, DEVD-Rh110 fluorescence, uHTS; 330,000 tested, 0.71% active; inhibition, % at 20 µM; AID 489030, 2010; reconstituted apoptosome caspase-3 activity; active means inhibition of at least 40% at 20 µM;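 further: plate controls were DMSO wells for no effect and DEVD-CHO caspase inhibitor wells for full effect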
Target sequence (O14727 whole entry, looked up): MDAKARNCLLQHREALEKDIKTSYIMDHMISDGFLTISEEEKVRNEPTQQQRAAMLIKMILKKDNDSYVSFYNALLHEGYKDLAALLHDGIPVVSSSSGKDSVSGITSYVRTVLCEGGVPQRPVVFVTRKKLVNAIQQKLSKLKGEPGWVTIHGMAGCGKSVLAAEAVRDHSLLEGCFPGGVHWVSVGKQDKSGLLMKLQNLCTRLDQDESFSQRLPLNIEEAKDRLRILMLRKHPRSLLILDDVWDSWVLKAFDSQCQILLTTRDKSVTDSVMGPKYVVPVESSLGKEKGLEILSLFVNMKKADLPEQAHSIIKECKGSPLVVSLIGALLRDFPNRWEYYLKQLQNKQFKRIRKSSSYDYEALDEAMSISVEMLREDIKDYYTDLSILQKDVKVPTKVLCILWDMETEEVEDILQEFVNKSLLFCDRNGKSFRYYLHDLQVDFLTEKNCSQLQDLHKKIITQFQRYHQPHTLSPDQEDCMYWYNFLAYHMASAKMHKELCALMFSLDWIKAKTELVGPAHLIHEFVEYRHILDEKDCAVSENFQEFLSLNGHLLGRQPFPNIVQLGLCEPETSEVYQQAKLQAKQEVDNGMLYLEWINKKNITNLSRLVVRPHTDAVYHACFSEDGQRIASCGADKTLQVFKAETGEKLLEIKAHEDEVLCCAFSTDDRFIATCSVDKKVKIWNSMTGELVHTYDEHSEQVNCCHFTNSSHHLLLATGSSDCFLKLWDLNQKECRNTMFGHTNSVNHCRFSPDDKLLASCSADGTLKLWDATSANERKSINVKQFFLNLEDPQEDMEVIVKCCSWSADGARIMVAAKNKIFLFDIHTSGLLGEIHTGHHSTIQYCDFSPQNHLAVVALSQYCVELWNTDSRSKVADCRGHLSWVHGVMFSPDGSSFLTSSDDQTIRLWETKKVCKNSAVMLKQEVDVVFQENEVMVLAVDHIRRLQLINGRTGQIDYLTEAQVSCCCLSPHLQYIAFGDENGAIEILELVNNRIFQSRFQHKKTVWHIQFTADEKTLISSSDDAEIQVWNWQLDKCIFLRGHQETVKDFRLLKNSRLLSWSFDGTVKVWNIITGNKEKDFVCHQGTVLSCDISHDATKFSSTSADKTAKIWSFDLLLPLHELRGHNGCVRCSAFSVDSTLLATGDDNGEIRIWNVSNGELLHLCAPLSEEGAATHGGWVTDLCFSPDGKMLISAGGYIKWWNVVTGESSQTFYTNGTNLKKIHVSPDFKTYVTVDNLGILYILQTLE
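Material: biochemical Apaf-1 apoptosome reconstitution. Medium: Hepes buffer, pH 7.5. Also added: cytochrome c activation, bis-DEVD rhodamine 110 substrate. Timing: 30 min compound preincubation, 50 min activation, room temperature. Measured by: rhodamine 110 fluorescence at Ex 480/Em 540 nm.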
SENP8 block-1: SENP8 protease inhibitors, primary screen, biochemical, luminescence; Sentrin-specific protease 8 (Homo sapiens), Q96LD8; purified SENP8, Z-RLRGG-aminoluciferin cleavage; inhibition, % at 10 µM; 330,000 tested, 1.2% active; in the data active means inhibition above about 50%
SENP8 block-2: human SENP8 protease inhibitors, primary screen, biochemical, fluorescence, Nedd8 protein substrate, uHTS | Sentrin-specific protease 8 (Homo sapiens), Q96LD8 | recombinant SENP8 | inhibition, % at 20 µM | 360,000 tested, 0.64% active | AID 602440, 2012; in the data active means inhibition mostly above about 40%, no sharp cut-off; inactive means mostly below about 27%
Apaf-1 inh conf2: Apaf-1 inhibitors, single-dose retest, confirmation, biochemical, fluorescence, DEVD-Rh110, 20 µM. shares compounds with Apaf-1 inh. reconstituted apoptosome, caspase-3 DEVD-Rh110 fluorescence. 1,800 tested, 25% active. inhibition, % at 20 µM;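 active means mean inhibition of at least 40% at 20 µM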;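 further: plate controls were DMSO wells for no effect and DEVD-CHO caspase inhibitor control wells for full effect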
Rh110 quench: Rh110 fluorescence interference by putative Apaf-1 inhibitors, confirmation, artefact control for Apaf-1 inhibitor project, biochemical, 20 µM; activation (fluorescence interference), % at 20 µM; quenched caspase reaction; 1,800 tested, under 10 active; shares compounds with Apaf-1 inh;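 active means signal rise of 40% or more at 20 µM, treated as a fluorescence artifact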
Fluor interf inh: fluorescence interference of Apaf-1 inhibitor hits, dose response, artefact control for Apaf-1 inhibitor project. IC50, µM. fluorescence interference counterscreen, Apaf-1 assay format. 460 tested, under 10 active. shares compounds with Apaf-1 inh; call rule not given here
Active calls of the source: *; i = inactive; ? = inconclusive; . = no result shown.

SMILES	SENP7 block	SENP6 inh	UBC13 polyUb	Apaf-1 inh	SENP8 block-1	SENP8 block-2	Apaf-1 inh conf2	Rh110 quench	others
COc1ccc(NC(=O)c2ocnc2C)cc1OC	-3	-1	-4	-4	-16	12	.	.
N#Cc1c(N2CCCCC2)nc(N)c2c(N)nc3c(c12)CC(c1ccccc1)O3 (centres undefined)	-6	-17	10	42*	-2	i	12	3
CC(=O)C(C(C)=O)C1(O)C(=O)c2ccccc2C1=O	18	40	-14	86*	-15	61*	87*	-2	Fluor interf inh=>100
O=C(C1CCCN(S(=O)(=O)c2cccs2)C1)N1CCc2ccccc2C1 (centres undefined)	-1	-13	4	26	-3	39	.	.
COc1ccccc1N=Nc1ccc(O)c2ncccc12	25	65*	-32	90*	47	87*	31	14
CCOc1ccc(N2C(=O)C3C(C2=O)C3(c2ccccc2)c2ccccc2)cc1 (centres undefined)	-3	-4	8	16	-4	14	.	.
COc1ccc(CN(C2CCCC2)S(=O)(=O)c2ccc(-n3cnnn3)cc2)cc1OC	-3	-17	-5	38	-7	26	.	.
O=C(CC1SC(=O)N(c2ccccc2)C1=O)Nc1cccc2ccccc12 (centres undefined)	11	-3	36	-18	-1	18	.	.
c1cc2cn[nH]c2cc1NC1CCCCCC1	25	21	-12	53*	3	-76	68*	7	Fluor interf inh=>100
CCn1c(SCC(=O)N/N=C/C=C\c2ccco2)nc2ccccc21	0	11	1	47*	8	7	16	-6
COCC(=O)Nc1ccc(OC)c(Cl)c1	2	3	2	-9	1	6	.	.
CCCCCCSc1ccc(-c2nc3ccc(C)cn3c2NCc2ccccc2)cc1OC	3	4	8	41*	-15	i	21	-1
COC(=O)CCCC1=CC2=C(c3ccccc3)C(=O)C(C)(OC(=O)C3CCCC3)C(=O)C2=CN1CC(C)C (centres undefined)	-9	1	-47	41*	-13	3	19	4
CCCCNC(=O)C1(C)CCCCN1Cc1ccccc1-c1ccccc1 (centres undefined)	.	.	.	.	.	12	.	.
CCOC(=O)C1Nc2ccccc2C2C(O)C(O)CC12 (centres undefined)	8	27	-27	66*	0	33	18	-7
Cc1c(/C=N/Nc2nc3ccccc3[nH]2)c2ccccc2n1C	-8	-34	-9	43*	-18	-325	8	18
Clc1ccc(/C=N/Nc2ncnc3ccccc23)cc1Cl	37	43	-10	43*	17	15	33	14
COc1ccc(-n2nc(C(=O)NCC(=O)NC3CCCC(C)C3C)c3ccccc3c2=O)c(OC)c1 (centres undefined)	7	-8	2	55*	0	-23	62*	3	Fluor interf inh=>100
Cc1ccc(SCC(=O)OCC(=O)NCCNC(=O)COC(=O)CSc2ccc(C)c(C)c2)cc1C	13	-20	11	40*	-20	3	20	16
CC(=O)NC1N=C(C)N(c2ccccc2)C1=O (centres undefined)	36	-1	-38	70*	0	37	9	-3
Cc1ccccc1NC1=C/C(=N\S(=O)(=O)c2ccc(C(=O)O)cc2)c2ccccc2C1=O	69*	94*	-164	97*	95*	88*	98*	3	Fluor interf inh=>100
OCc1cccc(-c2cnc3c(Nc4cccc(OC(F)(F)C(F)F)c4)nccn23)c1	.	.	.	.	.	-149	.	.
CC(=O)C1=C(O)C(=O)N(CCc2c[nH]c3ccccc23)C1c1ccc(C)cc1 (centres undefined)	-4	-7	7	4	-2	8	.	.
O=C(c1cccc(S(=O)(=O)NCc2ccccc2)c1)N1CCN(c2cccc(C(F)(F)F)c2)CC1	-13	-5	19	44*	0	7	40	2
O=C(C(Cc1ccccc1)N1C(=O)c2ccccc2C1=O)N1c2ccccc2CCc2ccccc21 (centres undefined)	-12	-3	-13	40*	-6	18	13	1
SMILES	SENP7 block	SENP6 inh	UBC13 polyUb	Apaf-1 inh	SENP8 block-1	SENP8 block-2	Apaf-1 inh conf2	Rh110 quench	others
C[C@H]1COc2cc(N3CCC[C@H]3CO)ccc2S(=O)(=O)N1	.	.	.	.	.	11	.	.
CC(=O)c1cccc(NC(=O)CSc2ccc(-c3ccco3)nn2)c1	-1	-10	-5	45*	4	-6	7	6
Cc1ccc(S(=O)(=O)N(C)C)cc1NC(=O)c1ccccc1SCC(=O)N1CCCC1	1	3	28	41*	4	-63	36	9
Cn1c(SCC(=O)Nc2ccc3nc(SCC(=O)N4CCCC4)sc3c2)nnc1-c1ccccc1	-14	-17	-10	66*	-15	.	12	-2
COc1ccccc1C(=O)Nc1ccc2c(c1)OCO2	38	45	-1	4	3	11	.	.
COc1cccc(C(=O)NCCS(=O)(=O)N2CCN(c3ccccc3)CC2)c1OC	.	.	.	.	.	10	.	.
FC(F)(F)c1ccc(CN2C[C@@H]3C(c4ccc(Cl)nc4)C4(c5cccnc5)CC3(C4)[C@H]2c2ccccc2)cc1 (some centres undefined)	2	-7	9	42*	5	.	20	17
N/C(=N\OC(=O)c1ccc(F)cc1)c1ccc(Br)cc1	18	-37	-9	5	-12	3	.	.
CC1=NN(c2ccccc2)C(=O)/C1=C\N(O)c1ccccc1	36	25	-42	71*	7	76*	30	2
Cc1cc2[nH]c3c4ccccc4nc(C)c3c2cc1C	.	.	.	.	.	-412	.	.
O=C1NC[C@@H](CCCCN2CCN(CC3CCCCC3)C(=O)C2=O)N(CCC2CCCCC2)C1=O	.	.	.	.	.	12	.	.
CC1=C(C(=O)OCc2ccccc2)C(c2ccc(C)cc2)NC(=O)N1 (centres undefined)	.	.	.	.	.	10	.	.
